# Measurements taken from ChEMBL document CHEMBL1128689, “Vinyl sulfones as mechanism-based cysteine protease inhibitors” (J Med Chem, 1995).
# What was measured:
# Cathepsin S = Cathepsin S (Homo sapiens, UniProt P25774); test: Compound is evaluated for inhibition kinetic constant (kobs/[I], 1/M.1/s) for cathepsin S
# Method in brief: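 Fluorescence ex 380/em 450 nm, 5 min or to ≤1% activity. kobs from first-order fits, ≥6 inhibitor levels near Ki, fit to saturation equation; Ki corrected by 1+[S]/Km; duplicates.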
# Procathepsin L = Procathepsin L (Homo sapiens, UniProt P07711); test: Compound is evaluated for inhibition kinetic constant (kobs/[I], 1/M.1/s) for cathepsin L
# Method in brief: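 Fluorescence increase (ex 380, em 450 nm) followed 5 min or to ≤1% activity. kobs by first-order fit at ≥6 inhibitor levels near Ki, fit to saturation equation; Ki = Ki app/(1+[S]/Km); duplicates.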
# Cathepsin B [1] = target: T1, Cathepsin B (Homo sapiens, UniProt P07858); test: Compound is evaluated for inhibition kinetic constant (kobs/[I], 1/M.s) for cathepsin B
# Method in brief: (§1)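 Cathepsin B, ~5-10 nM, added to 50 mM phosphate pH 6.0, 2.5 mM EDTA, 2.5 mM DTT, 50 μM Z-Arg-Arg-AMC (Km 190 μM), DMF <1%, 25 °C. Fluorescence ex 380/em 450 nm over 5 min. kobs by first-order fit at ≥6 inhibitor concentrations; kirr and Ki app from saturation fit, Ki = Ki app/(1+[S]/Km); kirr/Ki also from 1/kobs vs 1/[I]; duplicates.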
# [2] = target: Cruzipain (Trypanosoma cruzi) (UniProt P25779); test: Compound is evaluated for inhibition kinetic constant (kobs/[I], 1/M.1/s) for Cruzaine
# Method in brief: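 Enzyme (~1-5 nM) starts the reaction with substrate and inhibitor present. Fluorescence ex 380/em 450 nm for 5 min. kobs from first-order fits at ≥6 inhibitor concentrations; Ki app corrected by 1+[S]/Km; second-order constant from 1/kobs vs 1/[I] slope; duplicates.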
# [3] = target: T2, Cathepsin K (Homo sapiens) (UniProt P43235); test: Compound is evaluated for inhibition kinetic constant (kobs/[I], 1/M.1/s) for cathepsin O2
# T2 sequence (whole entry): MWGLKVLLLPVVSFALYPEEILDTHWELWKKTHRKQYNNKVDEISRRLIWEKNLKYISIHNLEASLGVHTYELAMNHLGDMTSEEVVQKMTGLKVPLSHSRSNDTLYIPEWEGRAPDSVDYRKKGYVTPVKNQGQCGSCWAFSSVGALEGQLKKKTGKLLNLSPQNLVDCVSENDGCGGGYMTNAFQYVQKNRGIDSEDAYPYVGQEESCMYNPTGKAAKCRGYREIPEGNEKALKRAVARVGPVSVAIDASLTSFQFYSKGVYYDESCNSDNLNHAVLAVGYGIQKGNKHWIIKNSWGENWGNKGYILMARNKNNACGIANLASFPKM
# Method in brief: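 Read at ex 380/em 450 nm for 5 min. Progress curves fit first-order for kobs at ≥6 inhibitor concentrations; kinact and Ki app from saturation fit, Ki corrected for substrate; ratio also from double-reciprocal slope; duplicates.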
# Cathepsin B [4] = target: T1, Cathepsin B; test: Ratio of inhibition kinetic constants kirr and Ki against Cathepsin B; method in brief: as §1
# Cathepsin B [5] = target: T1, Cathepsin B; test: Compound is evaluated for inhibition kinetic constant Kirr for the cathepsin B; method in brief: as §1
# Cathepsin B [6] = target: T1, Cathepsin B; test: Compound is evaluated for inhibition kinetic constant Ki for the cathepsin B; method in brief: as §1
# [7] = target: T3, Calpain-1 catalytic subunit (Homo sapiens) (UniProt P07384); test: Compound is evaluated for inhibition kinetic constant (kobs/[I], 1/M.1/s) for calpain 1
# T3 sequence (whole entry): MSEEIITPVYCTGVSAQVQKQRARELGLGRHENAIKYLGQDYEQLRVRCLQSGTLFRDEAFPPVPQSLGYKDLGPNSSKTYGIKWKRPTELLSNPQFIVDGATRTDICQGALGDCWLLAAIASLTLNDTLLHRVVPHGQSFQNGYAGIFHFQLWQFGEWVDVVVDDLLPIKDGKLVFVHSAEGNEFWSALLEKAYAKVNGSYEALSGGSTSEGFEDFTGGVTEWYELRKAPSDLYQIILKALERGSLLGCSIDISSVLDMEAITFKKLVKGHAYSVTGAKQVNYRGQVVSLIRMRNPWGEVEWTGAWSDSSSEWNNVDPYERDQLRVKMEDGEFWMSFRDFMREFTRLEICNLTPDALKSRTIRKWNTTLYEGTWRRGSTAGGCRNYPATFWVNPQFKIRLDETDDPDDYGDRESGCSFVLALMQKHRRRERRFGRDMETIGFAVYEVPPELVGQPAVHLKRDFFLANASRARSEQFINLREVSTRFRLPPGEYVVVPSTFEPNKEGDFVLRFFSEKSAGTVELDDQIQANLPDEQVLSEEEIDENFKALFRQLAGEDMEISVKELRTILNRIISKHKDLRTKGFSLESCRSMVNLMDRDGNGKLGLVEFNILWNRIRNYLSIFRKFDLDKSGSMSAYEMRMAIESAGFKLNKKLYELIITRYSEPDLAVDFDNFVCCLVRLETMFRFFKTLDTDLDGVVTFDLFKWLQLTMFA
# Method in brief: (§2)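 Enzyme ~20 nM is added last to substrate plus inhibitor at 25 °C. Fluorescence ex 380/em 450 nm for 5 min or until ≤1% activity. Progress curves fit first-order to kobs; reported as kobs/[I]; duplicate runs.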
# [8] = target: T4, Calpain-2 catalytic subunit (Homo sapiens) (UniProt P17655); test: Compound is evaluated for inhibition kinetic constant (kobs/[I], 1/M.1/s) for Calpain 2; method in brief: as §2
# T4 sequence (whole entry): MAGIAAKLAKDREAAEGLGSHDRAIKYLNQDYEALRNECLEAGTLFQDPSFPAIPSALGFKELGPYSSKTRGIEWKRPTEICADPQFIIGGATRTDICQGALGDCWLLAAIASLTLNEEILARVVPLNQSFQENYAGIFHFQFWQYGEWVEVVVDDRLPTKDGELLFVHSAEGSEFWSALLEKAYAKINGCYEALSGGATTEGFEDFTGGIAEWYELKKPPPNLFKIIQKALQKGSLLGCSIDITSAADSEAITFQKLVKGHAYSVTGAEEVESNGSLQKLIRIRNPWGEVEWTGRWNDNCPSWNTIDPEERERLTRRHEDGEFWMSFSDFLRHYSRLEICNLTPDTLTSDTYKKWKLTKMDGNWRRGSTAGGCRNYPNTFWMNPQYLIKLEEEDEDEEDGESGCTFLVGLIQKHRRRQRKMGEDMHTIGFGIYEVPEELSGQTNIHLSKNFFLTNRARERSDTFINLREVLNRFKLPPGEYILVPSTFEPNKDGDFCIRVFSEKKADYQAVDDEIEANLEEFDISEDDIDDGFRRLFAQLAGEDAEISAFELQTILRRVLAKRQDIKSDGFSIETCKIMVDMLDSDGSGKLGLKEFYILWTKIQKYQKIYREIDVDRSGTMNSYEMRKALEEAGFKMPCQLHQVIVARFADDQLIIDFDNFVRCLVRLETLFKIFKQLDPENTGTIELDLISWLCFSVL
# Sequence of Procathepsin L (P07711 114-333 limits assumed): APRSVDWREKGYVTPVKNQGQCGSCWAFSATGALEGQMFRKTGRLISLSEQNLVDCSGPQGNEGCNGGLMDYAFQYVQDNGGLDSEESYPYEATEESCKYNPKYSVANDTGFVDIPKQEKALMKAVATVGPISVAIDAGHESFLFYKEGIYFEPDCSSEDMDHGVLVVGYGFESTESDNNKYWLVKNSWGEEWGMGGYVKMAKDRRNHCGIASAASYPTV
# Sequence of Cathepsin S (P25774 115-331 limits assumed): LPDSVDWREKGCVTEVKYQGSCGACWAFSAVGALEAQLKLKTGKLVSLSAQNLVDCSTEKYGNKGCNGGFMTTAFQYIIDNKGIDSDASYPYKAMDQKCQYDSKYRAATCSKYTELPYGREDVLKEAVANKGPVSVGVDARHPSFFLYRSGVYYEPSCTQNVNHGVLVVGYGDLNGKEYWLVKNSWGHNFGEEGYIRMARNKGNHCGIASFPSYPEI
# Sequence of Cruzipain (Trypanosoma cruzi) (P25779 123-467 limits assumed): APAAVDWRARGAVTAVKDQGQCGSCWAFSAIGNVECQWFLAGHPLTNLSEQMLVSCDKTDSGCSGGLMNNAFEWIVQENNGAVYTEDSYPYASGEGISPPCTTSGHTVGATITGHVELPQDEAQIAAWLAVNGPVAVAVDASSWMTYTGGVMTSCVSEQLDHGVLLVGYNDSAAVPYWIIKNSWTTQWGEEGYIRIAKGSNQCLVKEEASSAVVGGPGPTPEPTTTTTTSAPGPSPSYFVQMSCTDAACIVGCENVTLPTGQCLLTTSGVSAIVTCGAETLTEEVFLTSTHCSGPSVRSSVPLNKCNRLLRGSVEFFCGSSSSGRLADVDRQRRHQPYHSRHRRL
Structure (SMILES),k obs / 1 (Cathepsin S) [M⁻¹ s⁻¹],k obs / 1 (Procathepsin L) [M⁻¹ s⁻¹],k obs / 1 (Cathepsin B [1]) [M⁻¹ s⁻¹],k obs / 1 [2] [M⁻¹ s⁻¹],k obs / 1 [3] [M⁻¹ s⁻¹],Ratio (Cathepsin B [4]),kirr (Cathepsin B [5]) [s⁻¹],Ki (Cathepsin B [6]) [µM],k obs / 1 [7] [M⁻¹ s⁻¹],k obs / 1 [8] [M⁻¹ s⁻¹]
O=C(NC(=O)[C@H](Cc1ccccc1)NC(=O)[C@H](CCc1ccccc1)N/C=C/S(=O)(=O)CCc1ccccc1)NN1CCOCC1,4.7e+06,340000,29000,180000,28500,–,–,–,–,–
O=C(NC(=O)[C@H](Cc1cc(I)c(O)c(I)c1)NC(=O)[C@H](CCc1ccccc1)N/C=C/S(=O)(=O)c1ccccc1)NN1CCOCC1,–,–,–,–,–,1.08e+06,0.36,0.34,–,–
NCCCC[C@H](N/C=C/S(=O)(=O)c1ccccc1)C(=O)N[C@@H](Cc1ccccc1)C(=O)NC(=O)NN1CCOCC1,1.07e+07,220000,11300,149000,83300,–,–,–,–,–
CS(=O)(=O)/C=C/N[C@@H](CCc1ccccc1)C(=O)N[C@@H](Cc1ccccc1)C(=O)NC(=O)NN1CCOCC1,1.2e+06,8700,5100,22000,6540,–,–,–,–,–

# The next lines start with the values.
k obs / 1 (Cathepsin S) [M⁻¹ s⁻¹],k obs / 1 (Procathepsin L) [M⁻¹ s⁻¹],k obs / 1 (Cathepsin B [1]) [M⁻¹ s⁻¹],k obs / 1 [2] [M⁻¹ s⁻¹],k obs / 1 [3] [M⁻¹ s⁻¹],Ratio (Cathepsin B [4]),kirr (Cathepsin B [5]) [s⁻¹],Ki (Cathepsin B [6]) [µM],k obs / 1 [7] [M⁻¹ s⁻¹],k obs / 1 [8] [M⁻¹ s⁻¹],Structure (SMILES)
–,1.5e+06,0,104000,22700,–,–,–,8400,24300,CC(=O)N[C@@H](CC(C)C)C(=O)N[C@@H](CC(C)C)C(=O)N[C@@H](CCS(C)(=O)=O)C(=O)/C=C/S(=O)(=O)c1ccccc1
280000,–,730,45000,900,–,–,–,6400,–,CC(C)C[C@H](NC(=O)OCc1ccccc1)C(=O)N[C@@H](CC(C)C)C(=O)N[C@@H](Cc1ccc(O)cc1)C(=O)/C=C/S(=O)(=O)c1ccccc1
–,930000,0,133000,–,–,–,–,6900,7600,CCCC[C@H](NC(=O)[C@H](CC(C)C)NC(=O)[C@H](CC(C)C)NC(C)=O)C(=O)/C=C/S(=O)(=O)c1ccccc1
